Source: ChEMBL document CHEMBL4808215, “Discovery of Selective Small-Molecule Inhibitors for the ENL YEATS Domain” (J Med Chem, 2021)
Blank lines part the entries; values can stand above or below the molecule they belong to. Active and inactive are the calls of the source. The calls are words filed in the database; no cut-off is given here.

Tests used:
[1] = target: T1, Protein ENL (Homo sapiens, UniProt Q03111); experiment: Inhibition of human His-ENL YEATS domain and biotinylated H3K9ac peptide interaction by AlphaScreen assay
T1 sequence (Q03111 whole entry): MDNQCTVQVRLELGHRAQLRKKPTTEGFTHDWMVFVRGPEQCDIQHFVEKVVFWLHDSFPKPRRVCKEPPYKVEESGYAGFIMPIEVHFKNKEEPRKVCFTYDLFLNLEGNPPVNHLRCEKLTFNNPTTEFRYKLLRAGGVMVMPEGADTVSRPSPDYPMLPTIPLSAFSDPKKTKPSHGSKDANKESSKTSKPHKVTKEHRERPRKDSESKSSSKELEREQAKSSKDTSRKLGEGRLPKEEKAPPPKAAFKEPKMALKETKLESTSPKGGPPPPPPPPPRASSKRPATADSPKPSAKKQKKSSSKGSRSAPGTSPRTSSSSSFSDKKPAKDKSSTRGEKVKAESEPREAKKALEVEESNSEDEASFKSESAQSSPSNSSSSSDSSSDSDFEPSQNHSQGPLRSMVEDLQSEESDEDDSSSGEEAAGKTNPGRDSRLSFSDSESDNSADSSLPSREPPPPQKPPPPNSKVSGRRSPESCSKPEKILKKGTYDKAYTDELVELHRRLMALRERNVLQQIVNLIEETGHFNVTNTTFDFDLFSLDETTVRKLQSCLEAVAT

[2] = target: T2, YEATS domain-containing protein 2 (Homo sapiens, UniProt Q9ULM3); experiment: Inhibition of human His-YEATS2 YEATS domain and biotinylated […] peptide interaction by AlphaScreen assay
T2 sequence (Q9ULM3 whole entry): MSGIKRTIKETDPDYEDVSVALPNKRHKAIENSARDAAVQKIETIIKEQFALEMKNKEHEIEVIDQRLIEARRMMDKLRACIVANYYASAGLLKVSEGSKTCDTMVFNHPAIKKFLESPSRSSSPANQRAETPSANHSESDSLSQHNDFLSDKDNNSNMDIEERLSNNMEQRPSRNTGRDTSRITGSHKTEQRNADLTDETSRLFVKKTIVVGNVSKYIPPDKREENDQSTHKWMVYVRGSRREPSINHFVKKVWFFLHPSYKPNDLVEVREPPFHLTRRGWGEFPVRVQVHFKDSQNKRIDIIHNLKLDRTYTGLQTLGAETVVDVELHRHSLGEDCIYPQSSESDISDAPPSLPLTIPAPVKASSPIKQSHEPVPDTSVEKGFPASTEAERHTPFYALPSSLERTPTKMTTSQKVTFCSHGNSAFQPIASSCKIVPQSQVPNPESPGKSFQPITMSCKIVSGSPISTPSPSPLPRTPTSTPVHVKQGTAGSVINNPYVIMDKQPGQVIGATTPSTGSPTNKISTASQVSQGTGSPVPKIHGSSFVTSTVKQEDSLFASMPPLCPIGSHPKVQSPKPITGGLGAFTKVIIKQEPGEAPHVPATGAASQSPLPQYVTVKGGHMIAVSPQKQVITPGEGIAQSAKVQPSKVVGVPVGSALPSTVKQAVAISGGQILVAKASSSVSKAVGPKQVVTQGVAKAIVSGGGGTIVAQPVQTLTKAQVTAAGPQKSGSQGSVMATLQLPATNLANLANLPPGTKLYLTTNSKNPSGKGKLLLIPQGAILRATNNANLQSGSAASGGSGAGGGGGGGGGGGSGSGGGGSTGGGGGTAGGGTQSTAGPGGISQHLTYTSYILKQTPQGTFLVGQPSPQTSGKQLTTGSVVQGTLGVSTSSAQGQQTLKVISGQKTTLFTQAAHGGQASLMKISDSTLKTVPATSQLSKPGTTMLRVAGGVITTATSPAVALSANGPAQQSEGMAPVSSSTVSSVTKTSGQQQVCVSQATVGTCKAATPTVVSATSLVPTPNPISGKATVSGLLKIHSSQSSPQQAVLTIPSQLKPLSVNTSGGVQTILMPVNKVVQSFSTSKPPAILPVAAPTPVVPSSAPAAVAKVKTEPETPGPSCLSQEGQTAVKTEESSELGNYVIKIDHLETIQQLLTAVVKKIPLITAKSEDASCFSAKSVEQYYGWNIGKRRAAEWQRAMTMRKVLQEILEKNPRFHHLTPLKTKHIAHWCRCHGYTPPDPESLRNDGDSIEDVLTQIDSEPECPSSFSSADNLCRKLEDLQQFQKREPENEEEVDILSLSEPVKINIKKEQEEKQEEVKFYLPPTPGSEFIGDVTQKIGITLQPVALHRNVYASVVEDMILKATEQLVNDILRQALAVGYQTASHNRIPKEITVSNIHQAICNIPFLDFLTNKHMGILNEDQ
Outline: (§1)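 His-tagged YEATS domains were expressed in E. coli Rosetta-2 (DE3) pLysS and purified on Ni-NTA. Partners were biotinylated peptide on streptavidin donor and Ni2+-chelate acceptor beads: AF9 30 nM with H3K9ac, GAS41 100 nM with H3K27ac, YEATS2 100 nM with H3K27cr. Peptides at 30 nM, buffer 50 mM HEPES pH 7.4, 100 mM NaCl, 0.1% BSA, 0.05% CHAPS. Thirteen-point 3-fold series from 54 μM to 0.1 nM, 4–6 replicates, signal normalised to no-compound control, four-parameter fit.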

[3] = target: T3, Protein AF-9 (Homo sapiens, UniProt P42568); experiment: Inhibition of human His-AF9 YEATS domain and biotinylated H3K9ac peptide interaction by AlphaScreen assay
T3 sequence (P42568 whole entry): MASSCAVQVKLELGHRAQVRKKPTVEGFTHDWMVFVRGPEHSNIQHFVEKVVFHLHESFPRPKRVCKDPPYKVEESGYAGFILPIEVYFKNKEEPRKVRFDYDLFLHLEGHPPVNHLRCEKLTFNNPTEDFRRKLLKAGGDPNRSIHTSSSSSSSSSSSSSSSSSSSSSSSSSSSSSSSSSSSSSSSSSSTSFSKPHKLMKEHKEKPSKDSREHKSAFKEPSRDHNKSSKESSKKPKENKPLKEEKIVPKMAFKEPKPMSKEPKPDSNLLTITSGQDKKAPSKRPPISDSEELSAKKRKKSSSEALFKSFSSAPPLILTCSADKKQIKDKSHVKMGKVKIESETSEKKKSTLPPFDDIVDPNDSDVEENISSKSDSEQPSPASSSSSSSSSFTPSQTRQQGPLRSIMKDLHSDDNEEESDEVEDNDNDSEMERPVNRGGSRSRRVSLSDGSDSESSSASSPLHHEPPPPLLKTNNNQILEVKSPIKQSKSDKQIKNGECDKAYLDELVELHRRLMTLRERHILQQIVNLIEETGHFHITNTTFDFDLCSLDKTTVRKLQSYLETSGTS

[4] = target: T4, YEATS domain-containing protein 4 (Homo sapiens, UniProt O95619); experiment: Inhibition of human His-GAS41 YEATS domain and biotinylated H3K27ac peptide interaction at 20 uM by AlphaScreen assay
T4 sequence (O95619 whole entry, the tested form may be a part): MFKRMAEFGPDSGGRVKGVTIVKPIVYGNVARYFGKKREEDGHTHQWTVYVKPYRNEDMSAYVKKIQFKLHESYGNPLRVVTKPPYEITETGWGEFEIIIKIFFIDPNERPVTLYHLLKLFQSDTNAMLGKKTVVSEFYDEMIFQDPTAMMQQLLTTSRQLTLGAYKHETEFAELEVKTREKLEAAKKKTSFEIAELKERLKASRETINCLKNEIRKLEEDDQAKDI

[5] = target: T5, Protein AF-9 (Homo sapiens) (UniProt P42568); experiment: Inhibition of human His-AF9 YEATS domain and biotinylated H3K9ac peptide interaction at 20 uM by AlphaScreen assay
T5 sequence (whole entry): T3 sequence (P42568 whole entry)

[6] = target: T4, YEATS domain-containing protein 4; experiment: Inhibition of human His-GAS41 YEATS domain and biotinylated H3K27ac peptide interaction by AlphaScreen assay; outline: as §1
[7] = target: T6, YEATS domain-containing protein 2 (Homo sapiens) (UniProt Q9ULM3); experiment: Inhibition of human His-YEATS2 YEATS domain and biotinylated […] peptide interaction at 20 uM by AlphaScreen assay
T6 sequence (whole entry): T2 sequence (Q9ULM3 whole entry)

[8] = organism: Homo sapiens; experiment: Selectivity ratio of IC50 for human His-AF9 YEATS domain to IC50 for human His-ENL YEATS domain
[9] = target: T7, Protein ENL (Homo sapiens) (UniProt Q03111); experiment: Inhibition of human His-ENL YEATS domain and biotinylated H3K9ac peptide interaction at 5 uM by AlphaScreen assay
T7 sequence (whole entry): T1 sequence (Q03111 whole entry)

Compound: CC(C)c1cnc(NCc2ccc(CNC(=O)c3ccc4nncn4c3)cc2)nc1
IC50 [1]: > 1000 nM

Compound: O=C(NCc1ccc(CNc2nc(F)ccc2F)cc1)c1ccc2nncn2c1
IC50 [1]: > 2000 nM

Compound: O=C(NCc1ccc(CN2CCC2)cc1)c1ccn2cnnc2c1
IC50 [1]: > 5000 nM

Compound: O=C(NCc1ccc(CNc2ccc(F)cn2)cc1)c1ccc2nncn2c1
IC50 [1]: > 5000 nM

Compound: O=C(NCc1ccc(CNc2ncc(F)cn2)cc1)c1ccc2nncn2c1
IC50 [2]: > 54000 nM
IC50 [3]: 729 nM
inhibition [4]: Active
inhibition [5]: Active
IC50 [6]: > 54000 nM
inhibition [7]: Active

Further molecules by falling IC50 [1], results first:

IC50 [1]: 636 nM
Compound: O=C(NCc1ccc(CN2CCCCC2)cc1)c1ccc2nncn2c1

IC50 [1]: 230 nM
IC50 [2]: > 54000 nM
IC50 [3]: 1850 nM
Ratio [8]: 4
inhibition [9]: Active
inhibition [4]: Active
inhibition [5]: Active
IC50 [6]: > 54000 nM
inhibition [7]: Active
Compound: CSc1ccc(CNC(=O)c2ccc3nncn3c2)cc1

IC50 [1]: 185 nM
Compound: CC1CCN1Cc1ccc(CNC(=O)c2ccc3nncn3c2)cc1 (stereo unspecified)
